Source: ChEMBL document CHEMBL2396576, “Identification of 1,6-dihydropyrazolo[4,3-c]carbazoles and 3,6-dihydropyrazolo[3,4-c]carbazoles as new Pim kinase inhibitors” (Bioorg Med Chem, 2013)
pIC50: −log10 of the molar value.

What was measured:
[1] = molecular target: T1, Serine/threonine-protein kinase pim-3 (Homo sapiens, UniProt Q86V86); experiment: Inhibition of human PIM3 using RSRHSSYPAGT as substrate after 30 mins
[2] = molecular target: T2, Serine/threonine-protein kinase pim-1 (Homo sapiens, UniProt P11309); experiment: Inhibition of human PIM1 using RSRHSSYPAGT as substrate after 30 mins
Target sequence in this assay (P11309 whole entry): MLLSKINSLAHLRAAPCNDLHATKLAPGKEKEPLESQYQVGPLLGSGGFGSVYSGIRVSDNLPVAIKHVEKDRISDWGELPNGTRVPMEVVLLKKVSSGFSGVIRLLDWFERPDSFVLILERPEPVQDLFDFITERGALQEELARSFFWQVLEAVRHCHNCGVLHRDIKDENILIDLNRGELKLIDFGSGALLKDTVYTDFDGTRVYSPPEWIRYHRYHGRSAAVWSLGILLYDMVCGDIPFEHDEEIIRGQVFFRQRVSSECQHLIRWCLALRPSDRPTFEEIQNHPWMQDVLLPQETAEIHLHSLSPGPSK

LNCaP = experiment: Antiproliferative activity against human LNCAP cells assessed as cell growth inhibition at 10 uM after 72 hrs by MTS assay; type: functional; conditions: read-out: GI
Procedure, shortened: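 LNCaP cells grown in RPMI 1640 with 10% FCS at 37 °C, 5% CO2, seeded at 5000 per well. After 24 h, compound in DMSO (1% final) added at 10 µM for 72 h; DMSO controls. Viable cells by MTS absorbance at 490 nm; percent proliferation inhibition.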

PC-3 [3] = experiment: Antiproliferative activity against human PC3 cells assessed as cell growth inhibition at 10 uM after 72 hrs by MTS assay; type: functional; conditions: PC-3, 72 h, read-out: GI
Procedure, shortened: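 PC3 cells kept in RPMI 1640 plus 10% FCS (37 °C, 5% CO2) and plated at 2500 per well. Compound added 24 h later at 10 µM in DMSO (1% final), 72 h exposure, vehicle controls. MTS read at 490 nm; percent inhibition of proliferation.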

[4] = molecular target: T1, Serine/threonine-protein kinase pim-3; experiment: Inhibition of human PIM3 assessed as residual activity using RSRHSSYPAGT as substrate at 1 uM after 30 mins
[5] = molecular target: T1, Serine/threonine-protein kinase pim-3; experiment: Inhibition of human PIM3 assessed as residual activity using RSRHSSYPAGT as substrate at 10 uM after 30 mins
[6] = molecular target: Serine/threonine-protein kinase pim-2 (Homo sapiens) (UniProt Q9P1W9); experiment: Inhibition of human PIM2 assessed as residual activity using RSRHSSYPAGT as substrate at 1 uM after 30 mins
Chain of Serine/threonine-protein kinase pim-2 (Homo sapiens) (Q9P1W9 whole entry, looked up): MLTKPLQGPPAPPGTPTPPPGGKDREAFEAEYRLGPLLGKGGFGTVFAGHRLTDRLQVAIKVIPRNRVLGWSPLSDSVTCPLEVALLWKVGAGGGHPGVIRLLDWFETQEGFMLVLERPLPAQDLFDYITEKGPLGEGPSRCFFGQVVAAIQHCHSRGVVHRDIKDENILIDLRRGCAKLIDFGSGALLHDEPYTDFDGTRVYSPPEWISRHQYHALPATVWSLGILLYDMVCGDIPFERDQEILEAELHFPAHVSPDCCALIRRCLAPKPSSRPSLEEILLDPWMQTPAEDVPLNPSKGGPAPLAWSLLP

[7] = molecular target: Serine/threonine-protein kinase pim-2 (Homo sapiens) (UniProt Q9P1W9); experiment: Inhibition of human PIM2 assessed as residual activity using RSRHSSYPAGT as substrate at 10 uM after 30 mins
[8] = molecular target: T2, Serine/threonine-protein kinase pim-1; experiment: Inhibition of human PIM1 assessed as residual activity using RSRHSSYPAGT as substrate at 1 uM after 30 mins
Target sequence in this assay (P11309 whole entry, looked up): as the sequence (P11309 whole entry) above

[9] = molecular target: T2, Serine/threonine-protein kinase pim-1; experiment: Inhibition of human PIM1 assessed as residual activity using RSRHSSYPAGT as substrate at 10 uM after 30 mins
Target sequence in this assay (P11309 whole entry, looked up): as the sequence (P11309 whole entry) above

PC-3 [10] = experiment: Antiproliferative activity against human PC3 cells assessed as cell growth inhibition after 72 hrs by MTS assay; type: functional, cell-based; conditions: PC-3, 72 h

pIC50 [1] | pIC50 [2] | Activity [4] | Activity [5] | Activity [6] | Activity [7] | Activity [8] | Activity [9] | pIC50 (PC-3 [10]) | SMILES | inhibition of growth at 10 µM (LNCaP) | inhibition of growth at 10 µM (PC-3 [3])
6.96 | 6.66 |  |  |  |  |  |  |  | COc1ccc2[nH]c3c([N+](=O)[O-])cc4c[nH]nc4c3c2c1 |  | 
 |  | 22% | 16% | 76% | 46% | 44% | 26% |  | O=[N+]([O-])c1cc2cn[nH]c2c2c1[nH]c1ccccc12 | 45% | 59%
 |  | 55% | 14% | 115% | 79% | 85% | 29% |  | Nc1cc2cn[nH]c2c2c1[nH]c1ccc(Cl)cc12 | 35% | 43%
 |  | 51% | 16% | 123% | 54% | 70% | 23% |  | COc1ccc2[nH]c3c(N)cc4[nH]ncc4c3c2c1 | 39% | 46%
 |  | 21% | 11% | 54% | 35% | 29% | 13% | 5.64 | COc1ccc2[nH]c3c([N+](=O)[O-])cc4[nH]ncc4c3c2c1 | 27% | 74%
 |  | 28% | 23% | 77% | 72% | 41% | 39% |  | COc1ccc2[nH]c3c([N+](=O)[O-])cc4cn[nH]c4c3c2c1 | 19% | 29%
6.96 | 6.82 |  |  |  |  |  |  |  | COc1ccc2[nH]c3c([N+](=O)[O-])cc4n[nH]cc4c3c2c1 |  | 
6.68 | 6.40 |  |  |  |  |  |  |  | O=[N+]([O-])c1cc2c[nH]nc2c2c1[nH]c1ccccc12 |  | 
6.96 | 5.96 | 28% | 7% | 107% | 34% | 45% | 8% |  | Nc1cc2[nH]ncc2c2c1[nH]c1ccc(Cl)cc12 | 27% | 45%
6.15 |  | 46% | 14% | 120% | 70% | 93% | 43% |  | COc1ccc2[nH]c3c(N)cc4cn[nH]c4c3c2c1 | 8% | 28%
 |  | 66% | 20% | 96% | 71% | 61% | 16% |  | Nc1cc2[nH]ncc2c2c1[nH]c1ccccc12 | 56% | 56%
 |  | 28% | 17% | 49% | 38% | 14% | 15% | 5.52 | O=[N+]([O-])c1cc2[nH]ncc2c2c1[nH]c1ccccc12 | 38% | 85%
 |  | 63% | 20% | 116% | 78% | 98% | 54% |  | Nc1cc2cn[nH]c2c2c1[nH]c1ccccc12 | 28% | 31%
6.22 |  |  |  |  |  |  |  |  | COc1ccc2[nH]c3c(N)cc4n[nH]cc4c3c2c1 |  | 
6.64 | 6.70 | 26% | 19% | 57% | 54% | 48% | 39% |  | O=[N+]([O-])c1cc2[nH]ncc2c2c1[nH]c1ccc(Cl)cc12 | 0% | 50%
7.05 |  | 50% | 38% | 90% | 93% | 69% | 60% |  | O=[N+]([O-])c1cc2cn[nH]c2c2c1[nH]c1ccc(Cl)cc12 | 28% | 51%
7.00 | 7.40 |  |  |  |  |  |  |  | O=[N+]([O-])c1cc2n[nH]cc2c2c1[nH]c1ccccc12 |  | 
